Screening data from PubChem BioAssay.
Compounds with a hit are over-represented: about 5.8% of the library has one in this group of screens.
IDH1 R132H inh = inhibitors of human IDH1 R132H; IDH1 R132H reductase, diaphorase/resazurin fluorescence, 60 min; hit rate 0.18% among 70,000; inhibition, % at 10 µM; in the data active = inhibition above about 34%; inconclusive = no clear call, values can overlap the other calls; inactive = below about 11%
Target sequence (O75874 whole entry R132H): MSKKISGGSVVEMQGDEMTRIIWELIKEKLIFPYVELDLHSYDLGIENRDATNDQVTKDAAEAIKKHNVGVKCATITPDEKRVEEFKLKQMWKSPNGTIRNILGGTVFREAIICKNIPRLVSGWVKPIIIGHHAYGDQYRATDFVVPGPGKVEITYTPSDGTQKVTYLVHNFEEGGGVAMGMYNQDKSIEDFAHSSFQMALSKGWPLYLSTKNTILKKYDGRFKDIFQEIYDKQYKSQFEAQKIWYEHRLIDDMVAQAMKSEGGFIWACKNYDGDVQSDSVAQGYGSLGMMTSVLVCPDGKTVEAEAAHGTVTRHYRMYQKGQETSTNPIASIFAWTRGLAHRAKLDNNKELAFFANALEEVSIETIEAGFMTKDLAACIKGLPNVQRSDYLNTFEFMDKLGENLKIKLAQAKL
Pf Dd2 growth = inhibitors of Plasmodium falciparum Dd2 growth; activity change, % at 10 µM; AID 1159554; hit rate 2.3% among 94,000; P. falciparum Dd2 growth, SYBR Green, 72 h; hits give low values; in the data active = activity change below about -80%; inconclusive = no clear call, values can overlap the other calls
T cruzi growth-1 = blocks T. cruzi growth in NIH3T3 culture; inhibition, % at 8.34 µM; hit rate 5.9% among 77,000; T. cruzi beta-gal in NIH3T3, GalScreen luminescence, 90 h; AID 624255;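 active = mean inhibition above about 93%, with at least 55% of replicates each passing it, limit read from the data, passing the limit was not always enough; inconclusive = only one of those two conditions holds; inactive = neither condition holds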
KDM4C inh = blocks human GASC-1 (KDM4C) demethylase activity | hit rate 0.15% among 96,000 | GST-KDM4C 2-372, H3K9me3 peptide, LANCE TR-FRET | inhibition, % at 12.5 µM | AID 720574 | Q9H3R0;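 active = mean replicate inhibition above about 25%, with at least 55% of replicates also reaching it, limit read from the data, passing the limit was not always enough; inconclusive = only one of those two conditions met; inactive = neither condition met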
Target sequence (Q9H3R0 2-372 limits assumed): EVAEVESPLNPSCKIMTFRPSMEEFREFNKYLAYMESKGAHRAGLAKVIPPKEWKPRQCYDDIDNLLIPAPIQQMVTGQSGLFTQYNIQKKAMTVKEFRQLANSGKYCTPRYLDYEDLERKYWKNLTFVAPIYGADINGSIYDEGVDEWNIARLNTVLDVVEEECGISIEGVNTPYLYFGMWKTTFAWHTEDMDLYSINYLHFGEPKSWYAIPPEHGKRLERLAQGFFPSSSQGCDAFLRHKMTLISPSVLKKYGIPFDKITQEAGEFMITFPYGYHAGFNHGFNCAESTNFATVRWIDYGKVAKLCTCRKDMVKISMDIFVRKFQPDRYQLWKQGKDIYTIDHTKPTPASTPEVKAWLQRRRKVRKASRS
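Material: GST-tagged GASC-1 (JMJD2C) catalytic fragment, aa 2-372. Input: enzyme final amount 10 nM. Medium: HEPES buffer, pH 7.5, plus ascorbate. Reagent: H3K9me3 peptide substrate, Fe(II), 2-oxoglutarate. Doses: single dose. Times: reaction 30 min RT, detection step 1 h RT. Measured by: LANCE TR-FRET. Evaluation: Fall in 671/618 emission ratio as inhibition.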
T cruzi growth-2 = blocks T. cruzi growth in NIH3T3 host cells. shares compounds with T cruzi growth-1. T. cruzi beta-gal in NIH3T3, GalScreen luminescence, 90 h. inhibition, % at 8.35 µM. hit rate 72% among 5,600. AID 651739;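 active = mean replicate inhibition above about 95% and at least 55% of replicates individually reaching it, limit read from the data; inconclusive = only one of the two criteria is met; inactive = neither criterion is met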
T cruzi growth-3 = inhibitors of T. cruzi proliferation. T. cruzi beta-gal in NIH3T3, GalScreen luminescence, 90 h. hit rate 21% among 5,600. inhibition, % at 2.09 µM. shares compounds with T cruzi growth-1;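 active = mean inhibition above about 95%, with at least 55% of replicates also reaching it, limit read from the data; inconclusive = meets just one of the two conditions; inactive = meets neither condition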
NIH3T3 tox = NIH/3T3 (mouse) viability loss; cytotoxicity (signal decrease), % at 8.35 µM; NIH/3T3 viability, CellTiter-Glo ATP luminescence, 90 h; hit rate 14% among 5,600; shares compounds with T cruzi growth-1;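 active = mean signal decrease across replicates above about 35% based on untreated-well scatter, with enough replicates individually passing, limit read from the data; inconclusive = no rule stated though some were filed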
NIH3T3 tox 2 = NIH/3T3 (mouse) viability loss; AID 651744; inhibition, % at 24.9 µM; hit rate 56% among 5,600; shares compounds with T cruzi growth-1; NIH/3T3 viability, CellTiter-Glo ATP luminescence, 90 h;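 active = mean loss of cell viability signal at or above a set limit, and enough replicates individually reaching it; inconclusive = meets only the mean limit or only the replicate share; inactive = meets neither condition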
Each line names hits and unclear results; the compound was inactive in the other large screens (follow-up assays come after a bar, where shown).

COc1ccccc1S(=O)(=O)N(C)C[C@H]1Oc2cc(/C=C/c3ccccc3)ccc2S(=O)(=O)N([C@@H](C)CO)C[C@H]1C	T cruzi growth-1 129 | T cruzi growth-2 101 | T cruzi growth-3 inconclusive | NIH3T3 tox 40 | NIH3T3 tox 2 34
C[C@H](CO)N1C[C@H](C)[C@@H](CN(C)C)Oc2cc(C#CC3CCCC3)ccc2S1(=O)=O	none
COc1ccccc1S(=O)(=O)N(C)C[C@H]1Oc2cc(/C=C/c3ccccc3)ccc2S(=O)(=O)N([C@@H](C)CO)C[C@@H]1C	T cruzi growth-1 128 | T cruzi growth-2 100 | T cruzi growth-3 101 | NIH3T3 tox inconclusive | NIH3T3 tox 2 39
C/C=C/c1ccc([C@H]2[C@@H](CO)N3CCCCN(S(=O)(=O)c4ccc(F)cc4)C[C@H]23)cc1	T cruzi growth-1 inconclusive (no result: IDH1 R132H inh) | T cruzi growth-2 108.0 | T cruzi growth-3 inactive | NIH3T3 tox inactive | NIH3T3 tox 2 102.9
C[C@@H]1CCCCO[C@H](CN(C)Cc2ccc(Cl)c(Cl)c2)[C@H](C)CN([C@@H](C)CO)C(=O)c2cc(NC(=O)Nc3ccc4c(c3)OCO4)ccc2O1	Pf Dd2 growth -86, T cruzi growth-1 101 | T cruzi growth-2 96 | T cruzi growth-3 117 | NIH3T3 tox inactive | NIH3T3 tox 2 inactive
COc1ccc(S(=O)(=O)Nc2ccc3c(c2)CC(=O)N([C@H](C)CO)C[C@@H](C)[C@@H](CN(C)Cc2ccccc2)O3)cc1	none
COc1ccc2c3c([nH]c2c1)[C@@H](CO)N(C(=O)c1ccccn1)CC31CN(C(=O)C2CC2)C1	none (no result: IDH1 R132H inh, T cruzi growth-1)
N#Cc1cccc(-c2ccc([C@@H]3[C@@H]4CN(S(=O)(=O)c5ccc(-c6ccccc6)cc5)C[C@H]3N4)cc2)c1	none (no result: IDH1 R132H inh, T cruzi growth-1)
Cc1ccc(S(=O)(=O)N(C)C[C@H]2OCCCC[C@@H](C)Oc3ccc(NC(=O)Nc4ccc(C(F)(F)F)cc4)cc3C(=O)N([C@@H](C)CO)C[C@@H]2C)cc1	none (no result: IDH1 R132H inh, T cruzi growth-1)
COc1cccc(NC(=O)N(C)C[C@@H]2Oc3ncc(C#Cc4ccc(F)cc4)cc3C(=O)N([C@H](C)CO)C[C@H]2C)c1	T cruzi growth-1 116.7 | T cruzi growth-2 108.1 | T cruzi growth-3 101.8 | NIH3T3 tox inactive | NIH3T3 tox 2 inactive
Cn1c(SCC(=O)Nc2cccc3ccccc23)nnc1-c1ccc(F)cc1	none (no result: Pf Dd2 growth, T cruzi growth-1, KDM4C inh)
COc1cccc(S(=O)(=O)Nc2ccc3c(c2)[C@H]2C[C@H](CC(=O)NCc4ccccc4F)O[C@H](CO)[C@H]2O3)c1	T cruzi growth-1 143 | T cruzi growth-2 98 | T cruzi growth-3 inactive | NIH3T3 tox inactive | NIH3T3 tox 2 inactive
COc1cccc(-c2cc(C#N)c(NC(=O)c3cccc([N+](=O)[O-])c3)o2)c1	none (no result: Pf Dd2 growth, T cruzi growth-1, KDM4C inh)
C[C@@H]1CCCCO[C@@H](CN(C)S(=O)(=O)c2ccccc2)[C@H](C)CN([C@H](C)CO)C(=O)c2cc(NS(=O)(=O)c3ccc(Cl)cc3)ccc2O1	T cruzi growth-1 109.5 (no result: IDH1 R132H inh) | T cruzi growth-2 101.4 | T cruzi growth-3 inconclusive | NIH3T3 tox inactive | NIH3T3 tox 2 inactive
OC[C@@H]1[C@H](c2ccc(-c3ccc(F)cc3)cc2)[C@H]2CN(Cc3ccccn3)CCCCN12	T cruzi growth-1 99 (no result: IDH1 R132H inh) | T cruzi growth-2 107 | T cruzi growth-3 inactive | NIH3T3 tox inactive | NIH3T3 tox 2 108
COc1ccc(-c2cn(CC[C@@H]3CC[C@H](NC(=O)Nc4ccc(F)cc4)[C@H](CO)O3)nn2)cc1	none (no result: IDH1 R132H inh, T cruzi growth-1)
C[C@H](CO)N1C[C@H](C)[C@H](CN(C)C(=O)c2ccncc2)Oc2cc(C#CC3CC3)ccc2S1(=O)=O	T cruzi growth-1 103 | T cruzi growth-2 inactive | T cruzi growth-3 inactive | NIH3T3 tox inactive | NIH3T3 tox 2 28
COc1ccc(S(=O)(=O)Nc2ccc3c(c2)CC(=O)N([C@H](C)CO)C[C@H](C)[C@H](CN(C)S(=O)(=O)c2ccc(Cl)cc2)O3)cc1	none
CC(C)C#Cc1ccc([C@@H]2[C@H]3CN(C(=O)Nc4ccccc4)CCCCN3[C@H]2CO)cc1	T cruzi growth-1 inconclusive (no result: IDH1 R132H inh) | T cruzi growth-2 inactive | T cruzi growth-3 inactive | NIH3T3 tox 88 | NIH3T3 tox 2 106
COc1cccc(NC(=O)N(C)C[C@@H]2Oc3ncc(C#Cc4ccc(F)cc4)cc3C(=O)N([C@@H](C)CO)C[C@H]2C)c1	T cruzi growth-1 112.7 (no result: IDH1 R132H inh) | T cruzi growth-2 111.9 | T cruzi growth-3 111.0 | NIH3T3 tox inactive | NIH3T3 tox 2 inactive
C[C@@H]1CN([C@@H](C)CO)C(=O)c2cc(NC(=O)CCC(F)(F)F)ccc2O[C@@H](C)CCCCO[C@H]1CN(C)Cc1ccc(Cl)c(Cl)c1	none
CC(C)CC#Cc1ccc2c(c1)O[C@@H](CN(C)C(=O)Nc1ccccc1)[C@@H](C)CN([C@H](C)CO)S2(=O)=O	T cruzi growth-1 129.4 | T cruzi growth-2 102.4 | T cruzi growth-3 inactive | NIH3T3 tox inactive | NIH3T3 tox 2 94.8
COc1ccccc1S(=O)(=O)N(C)C[C@@H]1Oc2cc(/C=C/c3ccccc3)ccc2S(=O)(=O)N([C@@H](C)CO)C[C@H]1C	Pf Dd2 growth inconclusive, T cruzi growth-1 128 | T cruzi growth-2 102 | T cruzi growth-3 106 | NIH3T3 tox 65 | NIH3T3 tox 2 62
Cc1ccc(S(=O)(=O)N(C)C[C@H]2OCCCC[C@H](C)Oc3ccc(NC(=O)c4ccccc4)cc3C(=O)N([C@@H](C)CO)C[C@@H]2C)cc1	Pf Dd2 growth -82, T cruzi growth-1 104 | T cruzi growth-2 106 | T cruzi growth-3 inactive | NIH3T3 tox inactive | NIH3T3 tox 2 inactive
C[C@H](O)C#Cc1ccc([C@H]2[C@@H](CO)N3CCCCN(C(=O)Nc4ccccc4)C[C@H]23)cc1	T cruzi growth-1 109 (no result: IDH1 R132H inh) | T cruzi growth-2 inactive | T cruzi growth-3 inactive | NIH3T3 tox inactive | NIH3T3 tox 2 inactive
COc1ccccc1S(=O)(=O)N(C)C[C@H]1Oc2cc(/C=C/c3ccccc3)ccc2S(=O)(=O)N([C@H](C)CO)C[C@H]1C	T cruzi growth-1 122 | T cruzi growth-2 102 | T cruzi growth-3 104 | NIH3T3 tox 43 | NIH3T3 tox 2 51
OC[C@H]1[C@H](c2ccc(-c3cccnc3)cc2)[C@@H]2CN(Cc3ccccn3)CCCCN12	T cruzi growth-1 inconclusive (no result: IDH1 R132H inh) | T cruzi growth-2 106 | T cruzi growth-3 inactive | NIH3T3 tox inactive | NIH3T3 tox 2 inactive
C[C@@H]1CN([C@H](C)CO)C(=O)Cc2cc(NC(=O)Cc3cn(C)c4ccccc34)ccc2O[C@H]1CN(C)Cc1ccc(C(=O)Nc2ccccc2N)cc1	T cruzi growth-1 inconclusive | T cruzi growth-2 inactive | T cruzi growth-3 inactive | NIH3T3 tox inactive | NIH3T3 tox 2 inactive
C[C@@H]1CCCCO[C@H](CN(C)S(=O)(=O)c2ccc(Cl)cc2)[C@H](C)CN([C@@H](C)CO)C(=O)c2cc(NC(=O)Nc3ccc(C(F)(F)F)cc3)ccc2O1	none
